These results are taken from ChEMBL document CHEMBL1138907, “Synthesis, hydrolyses and dermal delivery of N-alkyl-N-alkyloxycarbonylaminomethyl (NANAOCAM) derivatives of phenol, imide and thiol containing drugs” (Bioorg Med Chem Lett, 2006).

By pKa is commonly meant the negative logarithm of the acid dissociation constant. Broadly, the half-life is how long it takes for the measured level to halve. Read a high half-life as slow loss. Broadly, the solubility is the dissolved amount per volume that the medium holds.

Structures are written as SMILES. Converted amounts (≈) assume the structure as drawn.

Data set [1] in a line: Dissociation constant, pKa of the compound. In kind it is physicochemical.
A short description of data set [2]: Ratio for partition coefficient, log K in IPM to buffer at pH 4. It counts as physicochemical. Particulars: IPM/pH 4.0 buffer.
A short description of data set [3]: Half life of the compound. In kind it is ADME. The method in brief:
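Hydrolysis in aqueous buffer, followed by UV absorbance in a cuvette at about 10^-5 M final substrate. For the phenol derivatives, runs were at 46 °C in pH 8.8 buffer because hydrolysis at 32 °C was too slow. Half-lives were taken from plots of log(A∞ − At), or its negative, versus time.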

Data set [4] in a line: Aqueous solubility of the compound. In kind it is physicochemical. Particulars: water.
Data set [5] can be described thus: Solubility in IPM. It counts as physicochemical.

As to `COC(=O)N(C)CSc1[nH]cnc2ncnc1-2`, the pKa in data set [1] came out at 7.5. Further, the “log K” value in data set [2] is recorded as 0.03. This compound also yielded a half-life in data set [3] of 0.317 h. For the same compound, the solubility was 1450 µM (≈ 367 µg/mL) in data set [4] and 1350 µM (≈ 342 µg/mL) in data set [5] (IPM, read-out: Solubility).
Consider `COC(=O)N(C)COc1ccc([N+](=O)[O-])cc1`, for which the pKa in data set [1] was found to be 7.14. For the same compound, the half-life in data set [3] amounted to 0.367 h.
In the same order, the values of `COC(=O)N(C)COc1ccc(C(C)=O)cc1` are 8.05 and 3.15 h.
In the same order, the values of `COC(=O)N(C)COc1ccccc1C=O` are 6.79 and 0.2 h.
As to `CCOC(=O)c1ccc(N(COc2ccc([N+](=O)[O-])cc2)C(=O)OC)cc1`, the half-life in data set [3] is more than 24 h.
Compound `COC(=O)N(C)Cn1cnc2c1c(=O)n(C)c(=O)n2C` returned a pKa in data set [1] of 8.6. Besides, the “log K” value in data set [2] is recorded as -0.04. Moreover, in data set [3], the half-life was found to be 7 h. Besides, the solubility in data set [4] was determined as 9330 µM (≈ 2620 µg/mL); in data set [5] (IPM, read-out: Solubility), 2690 µM (≈ 757 µg/mL).
`COC(=O)N(COc1ccc([N+](=O)[O-])cc1)c1ccc(OC)cc1`: the half-life in data set [3] turned out to be 6.67 h.
The compound `COC(=O)N(C)COc1ccc(C=O)cc1` yielded a pKa in data set [1] of 7.66. In data set [3], this compound yielded a half-life of 1.25 h.
In data set [3], `COC(=O)N(COc1ccc([N+](=O)[O-])cc1)c1ccccc1` registered a half-life of 8.65 h.
`COC(=O)N(C)COc1ccc(NC(C)=O)cc1` had a pKa in data set [1] of 9.5. For the same compound, the “log K” value in data set [2] is on record as -0.45. Besides, the half-life in data set [3] was determined as 60 h. Moreover, the solubility in data set [4] was 45700 µM (≈ 11500 µg/mL); in data set [5] (IPM, read-out: Solubility), 14100 µM (≈ 3560 µg/mL).
Take `Cn1c(=O)c2[nH]cnc2n(C)c1=O.O` [THEOPHYLLINE]: the “log K” value in data set [2] is reported as -0.51. Moreover, the solubility was 46000 µM in data set [4] and 340 µM in data set [5] (IPM, read-out: Solubility).
As for `COC(=O)c1ccc(OCN(C)C(=O)OC)cc1`, the pKa in data set [1] was 8.47. Further, the half-life in data set [3] turned out to be 4.83 h.
In the same order, the values of `COC(=O)N(C)COC(=O)c1ccc(N(C)C)cc1` are 5.03 and 0.00367 h.
As to `Sc1ncnc2nc[nH]c12` [MERCAPTOPURINE ANHYDROUS], the “log K” value in data set [2] is reported as -1.75. Moreover, the solubility in data set [4] is 1120 µM (≈ 170 µg/mL); in data set [5] (IPM, read-out: Solubility), 20 µM (≈ 3.04 µg/mL).
With `CC(=O)Nc1ccc(O)cc1` [ACETAMINOPHEN], the “log K” value in data set [2] is -1.72. Further, the solubility in data set [4] was found to be 100000 µM (≈ 15100 µg/mL); in data set [5], 1910 µM (≈ 289 µg/mL).
Regarding `COC(=O)N(C)COc1ccc(C#N)cc1`, in data set [1], the pKa worked out at 7.95. The half-life in data set [3] was 2.48 h.
